Assay results published in publication PMC8367640 (Journal of Applied Glycoscience, 2021).

System: BlAga3
Test: HPAEC-PAD of released products
Assay type: biochemical, Bifidobacterium longum subsp. longum
Settings: 50 mM sodium acetate pH 6.0, 45 °C, 20 min
Method in brief: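 His-tagged recombinant BlAga3, TALON-purified (50 mM imidazole fraction, desalted). Enzyme in 50 mM sodium acetate pH 6.0 at 45 °C for 20 min: 0.20 μg/mL with 0.1–10 mM α-D-Gal-(1→3)-L-Ara, or 0.79 μg/mL with 1.0–50 mM raffinose. Stopped with 5 % TCA; released sugars quantified by HPAEC-PAD (NaOH/sodium acetate gradient).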

Km (1.0-50 mM substrate) [mM]	Km (0.1–10 mM substrate) [mM]	SMILES
29.5 ± 1	–	OC[C@H]1O[C@H](OC[C@H]2O[C@H](O[C@]3(CO)O[C@H](CO)[C@@H](O)[C@@H]3O)[C@H](O)[C@@H](O)[C@@H]2O)[C@H](O)[C@@H](O)[C@H]1O [Raffinose]
–	0.774 ± 0.014	OC[C@H]1O[C@H](O[C@H]2[C@@H](O)COC(O)[C@@H]2O)[C@H](O)[C@@H](O)[C@H]1O (stereo partly drawn) [GA, α-D-Gal-(1→3)-L-Ara]
